M18AAP inhibitor: PfM18AAP enzyme inhibition | recombinant PfM18AAP, H-Glu-NHMec fluorogenic cleavage | inhibition, % at 7.35 µM | 290,000 tested, 1.2% active;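 active = inhibition above the campaign mean inhibition over all tested compounds plus 3 SD, cut at about 28% in these data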
IMP-1 inh: inhibitors of Pseudomonas aeruginosa IMP-1 metallo-beta-lactamase; 290,000 tested, 0.45% active; inhibition, % at 5.6 µM; purified IMP-1, nitrocefin hydrolysis, epi-absorbance fluorescence; AID 1556;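 active = inhibition above the mean plus 3 SD of all compounds in the same screening run, cut at about 4.5% in these data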
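Assay system: purified recombinant IMP-1 beta-lactamase. Input: IMP-1 0.2 nM before substrate addition. Buffer or medium: Zinc- and detergent-supplemented HEPES buffer, pH 7.1. Schedule: 25 °C, 15 min preincubation, 25 min reaction. Signal: Epi-absorbance fluorescence, 480 nm excitation, 530 nm emission. Evaluation: percent inhibition from optical density relative to buffer-blank wells.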
VIM-2 inh: inhibitors of Pseudomonas aeruginosa VIM-2 metallo-beta-lactamase | purified VIM-2, nitrocefin hydrolysis, epi-absorbance fluorescence | inhibition, % at 5.6 µM | 290,000 tested, 0.89% active | AID 1527;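 active = inhibition above the mean of all tested compounds plus 3 SD, cutoff set per screening run, cut at about 7.5% in these data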;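 note: red hydrolysis product quenches plate fluorescence so inhibitors raise well fluorescence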
sPLA2-III inh: Inhibits HGIII-sPLA2 liposome hydrolysis, primary screen. inhibition, % at 12.2 µM. 370,000 tested, 0.56% active. Q9NZ20. AID 743126. QFRET BODIPY PC-A2 liposome hydrolysis, fluorescence;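 active = inhibition above mean plus 3 SD of compounds lying within the high and low control bounds, cut at about 19% in these data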
Target sequence (Q9NZ20 whole entry, looked up): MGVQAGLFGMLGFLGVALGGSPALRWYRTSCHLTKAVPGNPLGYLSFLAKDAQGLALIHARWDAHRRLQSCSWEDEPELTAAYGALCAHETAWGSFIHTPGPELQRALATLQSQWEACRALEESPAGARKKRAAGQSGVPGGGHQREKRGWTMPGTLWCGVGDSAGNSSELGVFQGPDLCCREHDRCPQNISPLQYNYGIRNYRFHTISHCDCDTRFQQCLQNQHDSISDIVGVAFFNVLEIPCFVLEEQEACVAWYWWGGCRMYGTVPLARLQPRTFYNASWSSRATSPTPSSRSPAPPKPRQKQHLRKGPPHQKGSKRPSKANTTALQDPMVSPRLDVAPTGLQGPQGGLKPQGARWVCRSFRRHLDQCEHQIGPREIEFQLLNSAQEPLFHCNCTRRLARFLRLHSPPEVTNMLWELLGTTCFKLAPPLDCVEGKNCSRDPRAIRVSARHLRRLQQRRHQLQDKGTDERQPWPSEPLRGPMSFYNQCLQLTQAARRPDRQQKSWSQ
Of the large screens only hits and unclear results are named; the others gave an inactive call. An excerpt weighted towards active compounds, which were near 2.4% of everything screened.

Cc1ccc(N/C(CSC(N)=O)=N/S(=O)(=O)c2ccccc2)cc1	IMP-1 inh 4.8
COC1=C(NCc2ccc3c(c2)OCO3)C(=O)C(OC)=C(NCc2ccc3c(c2)OCO3)C1=O	none (no result: M18AAP inhibitor, IMP-1 inh, VIM-2 inh)
COc1ccccc1NC(=O)Cn1nnc(C(=O)NCc2ccc3c(c2)OCO3)c1N	none
COC(=O)[C@]1(CNC(C)=O)CC(=O)N(C)[C@@H]1c1ccccc1	none (no result: M18AAP inhibitor, IMP-1 inh, VIM-2 inh)
CC1=NN(C(=O)c2ccco2)C(O)(c2ccccc2)C1 (stereo not given)	none
C=CCn1c(-c2cc(-c3ccccc3)sc2N)n[nH]c1=S	M18AAP inhibitor 28.3
CCN(CC)CC(=O)n1c2c(c3ccccc31)CCCC2	VIM-2 inh 12
CCN(CC(=O)NCc1ccc(F)cc1)Cc1cc(=O)n2ccsc2n1	IMP-1 inh 7.6
O=C(CCCN1C(=O)S/C(=C\c2ccccc2)C1=O)NNC(=O)c1ccccc1O	sPLA2-III inh 24.5
COc1ccc(C(c2c(O)ccc3ccccc23)N2CCOCC2)c(OC)c1 (stereo not given)	sPLA2-III inh 19.7
O=C(O)COCc1nc2ccccc2s1	M18AAP inhibitor 30
CC(C)N1CCCCC(NC(=O)c2c(F)cccc2F)C1=O (stereo not given)	none (no result: M18AAP inhibitor, IMP-1 inh, VIM-2 inh)
COc1ccc(-c2oc3cc(OC)c(O)c(OC)c3c(=O)c2OC)cc1O	VIM-2 inh 12
C#CCNC(=O)C[C@H]1C[C@@]2(C(=O)OC)C(=C[C@H](C(C)(C)C)O[C@@H]2C)N(CCCCCCCC)C1=O	none (no result: M18AAP inhibitor, IMP-1 inh, VIM-2 inh)
COc1ccc(OC/C(O)=C(\C#N)c2nc3ccccc3[nH]2)cc1	none
CC(C)N(C)c1ncnc2c1ncn2[C@H]1CN(C2CCCC2)C[C@@H](CO)O1	none (no result: M18AAP inhibitor, IMP-1 inh, VIM-2 inh)
Cc1cc(C)n(CC(=O)n2c3c(c4ccccc42)CCCC3)n1	VIM-2 inh 10
Cc1ccc(/C=N/NC(=S)N2CCOCC2)cc1	M18AAP inhibitor 40.2
O=C(O)c1ccc(S(=O)(=O)c2ccc(Sc3ccc(C(=O)O)c(C(=O)O)c3)cc2)cc1	VIM-2 inh 8.9
O=S1(=O)c2ccc(Br)cc2OC[C@@H](c2ccccc2)N1Cc1cn(CCC2OCCO2)nn1	none (no result: M18AAP inhibitor, IMP-1 inh, VIM-2 inh)
CC(=O)c1c2c3c(c(Br)ccc3n(C)c1=O)C(=O)c1ccccc1-2	IMP-1 inh 6.7, VIM-2 inh 30.5
CC(=O)n1cc([C@@H]2C=C(C(=O)O)O[C@H](OCc3ccc(CO)cc3)C2)c2ccccc21	VIM-2 inh 8.8
Cc1[nH]c(=S)c(C#N)c(C)c1C(=O)Nc1ccccc1	none
CN(C)c1ccc(O)c2c1CC1CC3C(N(C)C)C(=O)C(C(N)=O)=C(O)[C@@]3(O)C(=O)C1=C2O (stereo not given in full)	none (no result: M18AAP inhibitor, IMP-1 inh, VIM-2 inh)
CCN(CC)CCNc1nc(SC)nc2sc3c(c12)CCN(C)C3	VIM-2 inh 11
NC(=NCc1ccccc1)NC(=O)OCc1ccccc1	none (no result: M18AAP inhibitor, IMP-1 inh, VIM-2 inh)
CSc1cccc(-n2cc(-c3ccc4c(c3)OCO4)[nH]c2=O)c1	M18AAP inhibitor 28.6 (no result: sPLA2-III inh)
O=C(Cc1coc2ccc3ccccc3c12)Nc1nnc(C2CC2)s1	none
O=C(O)CCNc1cc(N2CCN(C(=O)c3ccco3)CC2)c2noc3c2c1C(=O)c1ccccc1-3	M18AAP inhibitor 35, IMP-1 inh 7.0
CC1=C(C)CS(=O)N(c2ccc(S(N)(=O)=O)cc2)C1 (stereo not given)	M18AAP inhibitor 30
CCOC(=O)C1Nc2ccc(C(=O)O)cc2C2C=CCC12 (stereo not given)	IMP-1 inh 35
CCOC(=O)C1CCCN(C(=O)c2cc3c(C)nc4ccccc4c3o2)C1 (stereo not given)	VIM-2 inh 7.9
CCOC(=O)C(C)Sc1nnc2c3ccccc3n(C)c2n1 (stereo not given)	VIM-2 inh 8.8
Cc1ccc2cc3cc(C(=O)NCCCN4CC(C)CC(C)C4)oc3nc2c1 (stereo not given)	VIM-2 inh 10
CCOc1ccc(N2C(=O)C(Cl)=C(Nc3ccccc3O)C2=O)cc1	M18AAP inhibitor 33
CCOc1ccc(C(=O)Nc2ccc(N3CCN(C)CC3)cc2)cc1	VIM-2 inh 10.7
CC(Oc1cc2oc(=O)c3c(c2cc1Cl)CCC3)C(=O)NCCCN1CCCC1=O (stereo not given)	VIM-2 inh 9.1
O=C(CSc1nnc(NC(=O)c2cccc(F)c2)s1)NC1CC1	none
CN(CCO)c1ccc2c(c1)Oc1ccccc1CN(Cc1cn(Cc3cccc(C(F)(F)F)c3)nn1)S2(=O)=O	none (no result: M18AAP inhibitor, IMP-1 inh, VIM-2 inh)
COc1ccc(Nc2cc(C)c3c(O)cccc3n2)cc1	VIM-2 inh 8.8
COCCN1C(=O)C(=O)/C(=C(/O)c2ccc(C)cc2)C1c1ccccn1 (stereo not given)	none
CCOc1ccc(S(=O)(=O)Nc2cc(SCC(=O)O)c(O)c3ccccc23)cc1	VIM-2 inh 10
CCn1c2ccccc2c2nnc(SCC(=O)N3CC(C)OC(C)C3)nc21 (stereo not given)	VIM-2 inh 8.3
O=[N+]([O-])c1cc([N+](=O)[O-])c(Oc2c(Cl)cccc2Cl)cc1NN1CCCCC1	IMP-1 inh 4.8
CCOC(=O)Cn1cc(CN2CCS(=O)(=O)N(Cc3ccc(F)cc3)C(C(=O)OC)C2)nn1 (stereo not given)	none (no result: M18AAP inhibitor, IMP-1 inh, VIM-2 inh)
CCOC(=O)C1CCCN(C2=NC(=O)/C(=C/c3ccc(O)c(OCC)c3)S2)C1 (stereo not given)	VIM-2 inh 8.9
O=S(=O)(c1ccccc1Br)N(Cc1cn(Cc2ccccc2)nn1)C1CC1	none (no result: M18AAP inhibitor, IMP-1 inh, VIM-2 inh)
COc1ccc(OC)c(Nc2c3ccccc3nc3ccccc23)c1	VIM-2 inh 11
Cc1ncc([N+](=O)[O-])n1CCOC(=O)c1cc(Cl)cc(Cl)c1N	VIM-2 inh 9.4
O=C(NCc1ccccc1)OCCN1C(=O)CCC12CCC(c1ccc(Cl)cc1)CC2 (stereo not given)	none (no result: M18AAP inhibitor, IMP-1 inh, VIM-2 inh)
c1ccc(-c2noc(-c3ccco3)n2)nc1	none
Brc1ccc(C2=Nn3c(nnc3-c3ccncc3)SC2)cc1	VIM-2 inh 9.2 (no result: sPLA2-III inh)
COC(=O)[C@]12C[C@H](CC(=O)N3CCN(C(=O)c4ccco4)CC3)C(=O)N(CCc3ccc(OC)c(OC)c3)C1=C[C@H](C(C)C)O[C@@H]2C1CC1	none (no result: M18AAP inhibitor, IMP-1 inh, VIM-2 inh)
Cn1c(-c2cc3c(C(F)(F)F)nn(C)c3s2)n[nH]c1=S	none
CCOc1ccc(C2=Nn3c(nnc3-c3ccccn3)SC2)cc1	VIM-2 inh 7.7
CCOc1nc(Nc2ccc(OC)c(Cl)c2)nc(OCC)n1	VIM-2 inh 10.0
CNc1oc(/C=C/c2ccccc2)nc1C#N	M18AAP inhibitor 33.9
Nc1ccc(C(=O)N/N=C/c2ccc(N3CCOCC3)s2)cc1	none (no result: M18AAP inhibitor, IMP-1 inh, VIM-2 inh)
Clc1cccc(CNc2nc(-c3ccccn3)nnc2-c2ccccc2)c1	none (no result: M18AAP inhibitor, IMP-1 inh, VIM-2 inh)
COCCNc1nc(SC)nc2sc3c(c12)CCN(C)C3	VIM-2 inh 9.8
CCCCNS(=O)(=O)/C=C/c1ccccc1CNC(=O)OC(C)(C)C	none (no result: M18AAP inhibitor, IMP-1 inh, VIM-2 inh)
CCCS(=O)(=O)C/C(N)=N/OC(=O)c1ccccc1Cl	IMP-1 inh 8.3
COC(=O)c1cc2c(c3c4cc(C)ccc4n(C(=O)c4ccccc4)c13)C(=O)N(Cc1ccccc1)C2	none (no result: M18AAP inhibitor, IMP-1 inh, VIM-2 inh)
Cc1ccc2nc(C)c3c(c2c1)N(c1ccc(F)cc1)CC3	VIM-2 inh 11
CCCN1CCN(CCCNC(=O)CCCn2nc(C)c3sc4ccccc4c3c2=O)CC1	none
CN(Cc1ccccc1)C(=O)OCc1cn(Cc2cccc(F)c2F)nn1	none (no result: M18AAP inhibitor, IMP-1 inh, VIM-2 inh)
Cc1ccc2oc(=O)c3cc(C(=O)NCCCN4CC(C)CC(C)C4)sc3c2c1 (stereo not given)	VIM-2 inh 10
Cc1ccc2oc(=O)c3cc(C(=O)N4CCN(C(=O)c5ccco5)CC4)sc3c2c1	none (no result: sPLA2-III inh)
COc1ccc(C(C)=O)cc1COC(=O)c1cc(=O)c2ccccc2o1	none
CCN(Cc1ccccc1)C(=O)c1cc2c(=O)oc3ccc(C)cc3c2s1	none
O=C(NNc1ccccc1)Nc1ccccc1F	M18AAP inhibitor 30
CC(C)C1COC(c2cccn2Cc2ccccc2Cl)=N1 (stereo not given)	none
CC(=O)Nc1ccc(Cc2nc3c([nH]2)c(=O)n(C)c(=O)n3C)cc1	IMP-1 inh 11.8 (no result: sPLA2-III inh)
COC(=O)c1ccccc1NC1=C/C(=N\S(=O)(=O)c2cccs2)c2ccccc2C1=O	IMP-1 inh 5.0
C=CCn1c2ccccc2c2nnc(SCCN3CCOCC3)nc21	VIM-2 inh 12
O=S1(=O)c2ccc(Br)cc2OC[C@@H](Cc2ccccc2)N1Cc1cn(Cc2ccc(C(F)(F)F)cc2)nn1	none (no result: M18AAP inhibitor, IMP-1 inh, VIM-2 inh)
